Assay results taken from ChEMBL document CHEMBL3797149, “1-Sulfonyl-6-Piperazinyl-7-Azaindoles as potent and pseudo-selective 5-HT6 receptor antagonists” (Bioorg Med Chem Lett, 2016).
Values after ≈ are worked out from the molar mass of the structure shown.

What was measured:
[1] = Cmax in CD1 mouse liver at 10 mg/kg, po as single dose after 6 hrs by LC-MS/MS analysis; format: ADME, organism-based; set-up: dose 10 mg/kg, route oral
[2] = target: Voltage-gated inwardly rectifying potassium channel KCNH2 (Homo sapiens, UniProt Q12809); assay: Inhibition of human ERG1 expressed in CHO cells by whole cell patch clamp electrophysiology method
Chain of Voltage-gated inwardly rectifying potassium channel KCNH2 (Q12809 whole entry): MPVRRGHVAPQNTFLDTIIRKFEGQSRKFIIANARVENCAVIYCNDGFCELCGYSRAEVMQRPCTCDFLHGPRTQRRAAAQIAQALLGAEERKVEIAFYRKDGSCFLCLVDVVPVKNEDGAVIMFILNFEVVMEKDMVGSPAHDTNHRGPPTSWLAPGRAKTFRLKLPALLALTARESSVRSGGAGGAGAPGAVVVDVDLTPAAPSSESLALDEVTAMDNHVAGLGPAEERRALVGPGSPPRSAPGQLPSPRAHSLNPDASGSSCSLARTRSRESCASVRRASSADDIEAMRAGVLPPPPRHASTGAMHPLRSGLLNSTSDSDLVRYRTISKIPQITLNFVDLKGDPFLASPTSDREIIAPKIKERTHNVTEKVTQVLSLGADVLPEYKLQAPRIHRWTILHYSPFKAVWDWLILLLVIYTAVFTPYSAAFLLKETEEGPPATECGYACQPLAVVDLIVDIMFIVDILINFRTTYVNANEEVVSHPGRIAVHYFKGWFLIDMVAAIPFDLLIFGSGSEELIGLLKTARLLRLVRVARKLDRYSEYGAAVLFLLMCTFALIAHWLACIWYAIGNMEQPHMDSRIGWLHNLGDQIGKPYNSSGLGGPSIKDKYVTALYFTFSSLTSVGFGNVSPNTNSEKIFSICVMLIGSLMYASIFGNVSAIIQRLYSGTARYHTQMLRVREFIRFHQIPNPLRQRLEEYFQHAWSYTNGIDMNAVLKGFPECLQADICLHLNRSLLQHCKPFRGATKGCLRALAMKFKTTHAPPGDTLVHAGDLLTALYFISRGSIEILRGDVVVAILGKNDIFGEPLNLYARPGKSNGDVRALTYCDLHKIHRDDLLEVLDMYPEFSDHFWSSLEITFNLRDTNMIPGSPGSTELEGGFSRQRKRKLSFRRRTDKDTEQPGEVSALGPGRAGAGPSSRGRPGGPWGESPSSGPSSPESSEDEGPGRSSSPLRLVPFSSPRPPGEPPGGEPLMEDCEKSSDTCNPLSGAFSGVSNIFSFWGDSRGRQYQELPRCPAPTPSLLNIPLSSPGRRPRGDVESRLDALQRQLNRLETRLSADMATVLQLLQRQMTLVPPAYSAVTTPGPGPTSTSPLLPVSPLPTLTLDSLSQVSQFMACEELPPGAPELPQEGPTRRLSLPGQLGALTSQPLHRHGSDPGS

[3] = Ratio of drug level in brain to plasma in CD1 mouse at 3 mg/kg, po as single dose by LC-MS/MS analysis; format: ADME, organism-based; conditions: BLD = below limit of detection
[4] = Tmax in CD1 mouse brain at 3 mg/kg, sc by LC-MS/MS analysis; format: ADME, organism-based
[5] = Ratio of drug level in brain to plasma in CD1 mouse at 10 mg/kg, po as single dose by LC-MS/MS analysis; format: ADME, organism-based; conditions: read-out: BPR
[6] = Tmax in CD1 mouse plasma at 3 mg/kg, sc by LC-MS/MS analysis; format: ADME, organism-based
[7] = AUClast in CD1 mouse plasma at 10 mg/kg, sc after 0.083 to 6 hrs by LC-MS/MS analysis; format: ADME, organism-based; set-up: time 0.083-6 hr, dose 10 mg/kg, route subcutaneous
[8] = Tmax in CD1 mouse liver at 10 mg/kg, po as single dose by LC-MS/MS analysis; format: ADME, organism-based
[9] = Cmax in CD1 mouse plasma at 3 mg/kg, po as single dose after 0.083 to 6 hrs by LC-MS/MS analysis; format: ADME, organism-based; set-up: dose 3 mg/kg, route oral
[10] = AUClast in CD1 mouse liver at 3 mg/kg, po as single dose after 6 hrs by LC-MS/MS analysis; format: ADME, organism-based; set-up: dose 3 mg/kg, time < 6 hr, route oral
Brain [11] = assay: Tmax in CD1 mouse brain at 3 mg/kg, po as single dose by LC-MS/MS analysis; format: ADME, organism-based; conditions: in vivo, BLD = below limit of detection
[12] = Cmax in CD1 mouse brain at 3 mg/kg, sc after 6 hrs by LC-MS/MS analysis; format: ADME, organism-based; set-up: dose 3 mg/kg, route subcutaneous
D(2) dopamine receptor = D(2) dopamine receptor (Homo sapiens, UniProt P14416); assay: Displacement of [3H]NMSP from human dopamine D2S receptor expressed in CHO cell membrane incubated for 1 hr by scintillation counting method; format: cell membranes
Chain of D(2) dopamine receptor (P14416 whole entry): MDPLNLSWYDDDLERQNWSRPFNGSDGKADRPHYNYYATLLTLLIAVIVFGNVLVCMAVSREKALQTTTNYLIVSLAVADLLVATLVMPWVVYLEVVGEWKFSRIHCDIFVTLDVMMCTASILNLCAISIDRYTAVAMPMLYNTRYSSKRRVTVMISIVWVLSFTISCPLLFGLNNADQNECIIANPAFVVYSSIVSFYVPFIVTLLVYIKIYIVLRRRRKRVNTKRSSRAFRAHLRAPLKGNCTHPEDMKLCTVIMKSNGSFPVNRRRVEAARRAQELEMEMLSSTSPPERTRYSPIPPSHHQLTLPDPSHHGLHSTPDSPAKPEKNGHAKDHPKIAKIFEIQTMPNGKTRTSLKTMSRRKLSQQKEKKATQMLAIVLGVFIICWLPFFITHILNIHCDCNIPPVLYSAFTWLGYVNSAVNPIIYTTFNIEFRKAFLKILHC
Outline: (§1)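 Competition binding: [3H]-LSD displacement for 5-HT6 and [3H]-NMSP displacement for D2. Eight compound concentrations, 5 × 10^-6 to 5 × 10^-13 M, each tested in triplicate. Affinity is reported as Ki.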

[13] = Cmax in CD1 mouse plasma at 3 mg/kg, sc after 0.083 to 6 hrs by LC-MS/MS analysis; format: ADME, organism-based; set-up: dose 3 mg/kg, route subcutaneous
[14] = Tmax in CD1 mouse brain at 10 mg/kg, po as single dose by LC-MS/MS analysis; format: ADME, organism-based
[15] = Tmax in CD1 mouse liver at 3 mg/kg, po as single dose by LC-MS/MS analysis; format: ADME, organism-based
[16] = Cmax in CD1 mouse plasma at 10 mg/kg, po as single dose after 0.083 to 6 hrs by LC-MS/MS analysis; format: ADME, organism-based; set-up: dose 10 mg/kg, route oral
[17] = Cmax in CD1 mouse brain at 10 mg/kg, sc after 6 hrs by LC-MS/MS analysis; format: ADME, organism-based; set-up: dose 10 mg/kg, route subcutaneous
[18] = Tmax in CD1 mouse liver at 10 mg/kg, sc by LC-MS/MS analysis; format: ADME, organism-based
[19] = Tmax in CD1 mouse liver at 3 mg/kg, sc by LC-MS/MS analysis; format: ADME, organism-based
[20] = AUClast in CD1 mouse liver at 10 mg/kg, sc after 6 hrs by LC-MS/MS analysis; format: ADME, organism-based; set-up: dose 10 mg/kg, time < 6 hr, route subcutaneous
[21] = Tmax in CD1 mouse plasma at 3 mg/kg, po as single dose by LC-MS/MS analysis; format: ADME, organism-based
[22] = AUClast in CD1 mouse plasma at 10 mg/kg, po as single dose after 0.083 to 6 hrs by LC-MS/MS analysis; format: ADME, organism-based; set-up: time upper 6 hr, time lower 0.083 hr, dose 10 mg/kg, route oral
[23] = Ratio of drug level in liver to plasma in CD1 mouse at 3 mg/kg, po as single dose by LC-MS/MS analysis; format: ADME, organism-based
[24] = Tmax in CD1 mouse plasma at 10 mg/kg, sc by LC-MS/MS analysis; format: ADME, organism-based
[25] = Tmax in CD1 mouse plasma at 10 mg/kg, po as single dose by LC-MS/MS analysis; format: ADME, organism-based
[26] = AUClast in CD1 mouse liver at 10 mg/kg, po as single dose after 6 hrs by LC-MS/MS analysis; format: ADME, organism-based; set-up: dose 10 mg/kg, time < 6 hr, route oral
[27] = Cmax in CD1 mouse brain at 10 mg/kg, po as single dose after 6 hrs by LC-MS/MS analysis; format: ADME, organism-based; set-up: dose 10 mg/kg, route oral
[28] = Ratio of drug level in brain to plasma in CD1 mouse at 10 mg/kg, sc by LC-MS/MS analysis; format: ADME, organism-based; conditions: read-out: BPR
[29] = AUClast in CD1 mouse plasma at 3 mg/kg, po as single dose after 0.083 to 6 hrs by LC-MS/MS analysis; format: ADME, organism-based; set-up: dose 3 mg/kg, time upper 6 hr, time lower 0.083 hr, route oral
[30] = Passive permeability of compound after 4 hrs by sink-PAMPA assay; format: ADME; conditions: read-out: permeability
[31] = Tmax in CD1 mouse brain at 10 mg/kg, sc by LC-MS/MS analysis; format: ADME, organism-based
[32] = Ratio of drug level in liver to plasma in CD1 mouse at 3 mg/kg, sc by LC-MS/MS analysis; format: ADME, organism-based
[33] = Ratio of drug level in liver to plasma in CD1 mouse at 10 mg/kg, sc by LC-MS/MS analysis; format: ADME, organism-based
Brain [34] = assay: Cmax in CD1 mouse brain at 3 mg/kg, po as single dose after 6 hrs by LC-MS/MS analysis; format: ADME, organism-based; set-up: dose 3 mg/kg, route oral; conditions: in vivo, BLD = below limit of detection
[35] = Cmax in CD1 mouse liver at 10 mg/kg, sc after 6 hrs by LC-MS/MS analysis; format: ADME, organism-based; set-up: dose 10 mg/kg, route subcutaneous
[36] = Intrinsic clearance in rat liver microsomes at 1 uM by UPLC-MS analysis in presence of NADPH and UDPGA; format: ADME; conditions: read-out: CLH
[37] = AUClast in CD1 mouse brain at 10 mg/kg, po as single dose after 6 hrs by LC-MS/MS analysis; format: ADME, organism-based; set-up: time < 6 hr, dose 10 mg/kg, route oral
[38] = AUClast in CD1 mouse brain at 10 mg/kg, sc after 6 hrs by LC-MS/MS analysis; format: ADME, organism-based; set-up: dose 10 mg/kg, time < 6 hr, route subcutaneous
[39] = AUClast in CD1 mouse brain at 3 mg/kg, sc after 6 hrs by LC-MS/MS analysis; format: ADME, organism-based; set-up: time < 6 hr, dose 3 mg/kg, route subcutaneous
[40] = AUClast in CD1 mouse plasma at 3 mg/kg, sc after 0.083 to 6 hrs by LC-MS/MS analysis; format: ADME, organism-based; set-up: time lower 0.083 hr, dose 3 mg/kg, time upper 6 hr, route subcutaneous
Cytochrome P450 3A4 = Cytochrome P450 3A4 (Homo sapiens, UniProt P08684); assay: Inhibition of human recombinant CYP3A4 using 7-benzyloxy-trifluoromethylcoumarin as substrate incubated for 30 mins by fluorescence analysis in presence of NADPH; format: ADME
Chain of Cytochrome P450 3A4 (P08684 whole entry): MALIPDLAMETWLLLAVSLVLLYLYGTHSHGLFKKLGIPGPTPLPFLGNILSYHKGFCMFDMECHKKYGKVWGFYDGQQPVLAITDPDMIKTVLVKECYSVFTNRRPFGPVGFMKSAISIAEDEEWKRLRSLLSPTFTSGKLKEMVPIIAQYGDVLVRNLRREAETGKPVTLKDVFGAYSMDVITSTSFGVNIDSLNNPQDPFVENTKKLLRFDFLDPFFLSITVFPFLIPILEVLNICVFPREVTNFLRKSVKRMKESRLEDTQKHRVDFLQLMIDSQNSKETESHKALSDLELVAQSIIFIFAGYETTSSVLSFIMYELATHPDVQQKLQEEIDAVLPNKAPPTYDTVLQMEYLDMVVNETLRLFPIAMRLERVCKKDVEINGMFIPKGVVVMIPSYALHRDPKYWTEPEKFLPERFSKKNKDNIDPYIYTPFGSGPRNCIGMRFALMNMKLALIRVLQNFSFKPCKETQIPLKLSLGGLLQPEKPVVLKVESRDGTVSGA

[41] = target: 5-hydroxytryptamine receptor 6 (Homo sapiens, UniProt P50406); assay: Displacement of [3H]LSD from human 5HT6 receptor in HEK293 cell membrane incubated for 1 hr by scintillation counting method; format: cell membranes; outline: as §1
Chain of 5-hydroxytryptamine receptor 6 (P50406 whole entry): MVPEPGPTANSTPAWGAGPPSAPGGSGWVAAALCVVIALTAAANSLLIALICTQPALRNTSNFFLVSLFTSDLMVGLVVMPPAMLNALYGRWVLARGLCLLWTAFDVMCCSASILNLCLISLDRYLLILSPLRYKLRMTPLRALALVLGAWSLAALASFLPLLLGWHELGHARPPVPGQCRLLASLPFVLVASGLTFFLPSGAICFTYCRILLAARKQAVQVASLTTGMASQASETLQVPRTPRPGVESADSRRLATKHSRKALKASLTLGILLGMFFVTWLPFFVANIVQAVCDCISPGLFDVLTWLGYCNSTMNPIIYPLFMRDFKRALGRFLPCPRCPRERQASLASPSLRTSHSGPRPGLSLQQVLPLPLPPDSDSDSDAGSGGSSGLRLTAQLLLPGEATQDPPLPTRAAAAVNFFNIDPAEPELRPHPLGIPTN

[42] = Cmax in CD1 mouse liver at 3 mg/kg, po as single dose after 6 hrs by LC-MS/MS analysis; format: ADME, organism-based; set-up: dose 3 mg/kg, route oral
[43] = Intrinsic clearance in human liver microsomes at 1 uM by UPLC-MS analysis in presence of NADPH and UDPGA; format: ADME; conditions: read-out: CLH
[44] = Cmax in CD1 mouse plasma at 10 mg/kg, sc after 0.083 to 6 hrs by LC-MS/MS analysis; format: ADME, organism-based; set-up: dose 10 mg/kg, route subcutaneous
[45] = Intrinsic clearance in mouse liver microsomes at 1 uM by UPLC-MS analysis in presence of NADPH and UDPGA; format: ADME; conditions: read-out: CLH
[46] = AUClast in CD1 mouse liver at 3 mg/kg, sc after 6 hrs by LC-MS/MS analysis; format: ADME, organism-based; set-up: time < 6 hr, dose 3 mg/kg, route subcutaneous
[47] = Cmax in CD1 mouse liver at 3 mg/kg, sc after 6 hrs by LC-MS/MS analysis; format: ADME, organism-based; set-up: dose 3 mg/kg, route subcutaneous
[48] = Ratio of drug level in brain to plasma in CD1 mouse at 3 mg/kg, sc by LC-MS/MS analysis; format: ADME, organism-based; conditions: read-out: BPR
[49] = Ratio of drug level in liver to plasma in CD1 mouse at 10 mg/kg, po as single dose by LC-MS/MS analysis; format: ADME, organism-based
[50] = Kinetic solubility in sorensen buffer at pH 7.4 incubated for 1 hr by UV-Visible spectrophotometry; format: physicochemical; conditions: read-out: Kinetic_solubility
Cytochrome P450 2D6 = Cytochrome P450 2D6 (Homo sapiens, UniProt P10635); assay: Inhibition of human recombinant CYP2D6 using AMMC as substrate incubated for 45 mins by fluorescence analysis in presence of NADPH; format: ADME
Chain of Cytochrome P450 2D6 (P10635 whole entry): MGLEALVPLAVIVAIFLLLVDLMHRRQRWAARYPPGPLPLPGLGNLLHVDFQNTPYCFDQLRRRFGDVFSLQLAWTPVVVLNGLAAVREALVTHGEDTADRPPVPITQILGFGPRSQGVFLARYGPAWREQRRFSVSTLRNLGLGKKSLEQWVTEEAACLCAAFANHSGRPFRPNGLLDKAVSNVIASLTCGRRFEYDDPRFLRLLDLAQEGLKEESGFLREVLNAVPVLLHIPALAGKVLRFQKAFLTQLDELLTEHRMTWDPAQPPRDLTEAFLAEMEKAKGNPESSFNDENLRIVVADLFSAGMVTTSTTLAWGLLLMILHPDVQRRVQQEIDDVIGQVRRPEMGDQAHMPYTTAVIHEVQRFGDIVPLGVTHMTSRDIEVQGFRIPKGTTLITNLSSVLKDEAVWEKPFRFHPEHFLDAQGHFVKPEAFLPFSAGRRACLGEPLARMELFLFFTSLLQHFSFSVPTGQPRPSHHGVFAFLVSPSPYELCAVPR

Cmax [1]: 740 ng/mL | BPR [3]: BLD | Tmax [4]: 6 h | Kp [5]: 1.4 | Tmax [6]: 1 h | AUC(0-t) [7]: 208 ng·h/mL | Tmax [8]: 30 min | Cmax [9]: 3 ng/mL | AUC(0-t) at 6 h [10]: 260 ng·h/mL | Tmax (Brain [11]): BLD | Cmax [12]: 16 ng/mL | Ki (D(2) dopamine receptor): 367 nM | Cmax [13]: 18 ng/mL | Tmax [14]: 6 h | Tmax [15]: 15 min | Cmax [16]: 17 ng/mL | Cmax [17]: 36 ng/mL | Tmax [18]: 1 h | Tmax [19]: 1 h | AUC(0-t) at 6 h [20]: 687 ng·h/mL | Tmax [21]: 1 h | AUC(0-t) [22]: 97 ng·h/mL | Kp [23]: 19.5 | Tmax [24]: 1 h | Tmax [25]: 6 h | AUC(0-t) at 6 h [26]: 2970 ng·h/mL | Cmax [27]: 26 ng/mL | Kp [28]: 0.8 | AUC(0-t) [29]: 13 ng·h/mL | Papp at 4 h [30]: 53.7 ×10⁻⁶ cm/s | Tmax [31]: 6 h | Kp [32]: 2.7 | Kp [33]: 3.3 | Cmax (Brain [34]): BLD | Cmax [35]: 142 ng/mL | microsomal CLint at 1 µM [36]: 55 µL/min/mg | AUC(0-t) at 6 h [37]: 134 ng·h/mL | AUC(0-t) at 6 h [38]: 161 ng·h/mL | AUC(0-t) at 6 h [39]: 79 ng·h/mL | AUC(0-t) [40]: 90 ng·h/mL | IC50 (Cytochrome P450 3A4): 1100 nM | Ki [41]: 4 nM | Cmax [42]: 110 ng/mL | microsomal CLint at 1 µM [43]: 20 µL/min/mg | Cmax [44]: 44 ng/mL | microsomal CLint at 1 µM [45]: 63 µL/min/mg | AUC(0-t) at 6 h [46]: 241 ng·h/mL | Cmax [47]: 43 ng/mL | Kp [48]: 0.9 | Kp [49]: 30.7 | solubility kinetic at 1 h [50]: 8 µg/mL (≈ 16.6 µM) | IC50 (Cytochrome P450 2D6): 3.3 µM
Compound: CC(C)CS(=O)(=O)n1ccc2c(-c3ccc(C(F)(F)F)cc3)cc(N3CCN(C)CC3)nc21
IC50 [2]: 2100 nM
